Data reported in ChEMBL document CHEMBL3739273, “Synthesis, biological activity evaluation and molecular docking studies of novel coumarin substituted thiazolyl-3-aryl-pyrazole-4-carbaldehydes” (Bioorg Med Chem Lett, 2015).
In brackets after ≈: the same amount, converted by molar mass. Activity calls are given as the source filed them. The calls are words filed in the database; no cut-off is given here.

test system: Bacillus cereus; experiment: Bactericidal activity against Bacillus cereus ATCC 14579 after 24 hrs; assay type: functional; conditions: ATCC 14579, 24 h, read-out: MBC99.9
Method in brief: (§1)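 MBC determined by a standard MBC protocol alongside the MIC, with values in µg/mL. Gentamycin sulfate and ampicillin were the references.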

Row | SMILES | MBC [µg/mL]
1 | COc1cccc2cc(-c3csc(-n4cc(C=O)c(-c5ccc(Cl)cc5)n4)n3)c(=O)oc12 | 250 (≈ 539 µM)

test system: Klebsiella pneumoniae; experiment: Antibacterial activity against Klebsiella pneumoniae ATCC 43816 assessed as growth inhibition at 100 ug/ml after 24 hrs by agar well diffusion method; assay type: functional; conditions: not given
Method in brief: (§2)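 Agar well diffusion. Compounds were tested at 10, 20, 100, 200 and 300 µg/mL, and the zone of inhibition was measured in mm. Gentamycin sulfate was the reference drug.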

Row | SMILES | growth inhibition (GI)
2 | COc1cccc2cc(-c3csc(-n4cc(C=O)c(-c5ccc(Cl)cc5)n4)n3)c(=O)oc12 | Active

test system: MCF7; experiment: Anticancer activity against human MCF7 cells assessed as cell viability after 48 hrs by MTT assay; assay type: functional, cell-based; conditions: MCF7, 48 h
Method in brief: (§3)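 MTT cytotoxicity assay in human DU-145 prostate, MCF-7 breast and HeLa cervical cancer cell lines. Doxorubicin was the reference drug.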

Row | SMILES | IC50 [µM]
3 | COc1cccc2cc(-c3csc(-n4cc(C=O)c(-c5ccc(Cl)cc5)n4)n3)c(=O)oc12 | 71.7

test system: Proteus vulgaris; experiment: Antibacterial activity against Proteus vulgaris ATCC 13315 assessed as growth inhibition at 100 ug/ml after 24 hrs by agar well diffusion method; assay type: functional; conditions: not given; method in brief: as §2

Row | SMILES | growth inhibition (GI)
4 | COc1cccc2cc(-c3csc(-n4cc(C=O)c(-c5ccc(Cl)cc5)n4)n3)c(=O)oc12 | Active

test system: Staphylococcus aureus; experiment: Antibacterial activity against methicillin-resistant Staphylococcus aureus NCTC 13616 after 24 hrs by microtiter plate method; assay type: functional; conditions: NCTC 13616, 24 h

Row | SMILES | MIC [µg/mL]
5 | COc1cccc2cc(-c3csc(-n4cc(C=O)c(-c5ccc(Cl)cc5)n4)n3)c(=O)oc12 | 139 (≈ 300 µM)

test system: Staphylococcus aureus; experiment: Antibacterial activity against methicillin-resistant Staphylococcus aureus NCTC 13616 assessed as growth inhibition at 100 ug/ml after 24 hrs by agar well diffusion method; assay type: functional, organism-based; conditions: not given
Method in brief: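 Agar well diffusion assay with compounds applied to wells at several concentrations, including the 100 level reported here. The zone of inhibition was measured in mm. Gentamycin sulfate was the standard drug.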

Row | SMILES | growth inhibition (GI)
6 | COc1cccc2cc(-c3csc(-n4cc(C=O)c(-c5ccc(Cl)cc5)n4)n3)c(=O)oc12 | Active

test system: Proteus vulgaris; experiment: Bactericidal activity against Proteus vulgaris ATCC 13315 after 24 hrs; assay type: functional; conditions: ATCC 13315, 24 h, read-out: MBC99.9; method in brief: as §1

Row | SMILES | MBC [µg/mL]
7 | COc1cccc2cc(-c3csc(-n4cc(C=O)c(-c5ccc(Cl)cc5)n4)n3)c(=O)oc12 | 260 (≈ 560 µM)

test system: Klebsiella pneumoniae; experiment: Bactericidal activity against Klebsiella pneumoniae ATCC 43816 after 24 hrs; assay type: functional; conditions: ATCC 43816, 24 h, read-out: MBC99.9; method in brief: as §1

Row | SMILES | MBC [µg/mL]
8 | COc1cccc2cc(-c3csc(-n4cc(C=O)c(-c5ccc(Cl)cc5)n4)n3)c(=O)oc12 | 260 (≈ 560 µM)

test system: HeLa; experiment: Anticancer activity against human HeLa cells assessed as cell viability after 48 hrs by MTT assay; assay type: functional, cell-based; conditions: not given; method in brief: as §3

Row | SMILES | IC50 [µM]
9 | COc1cccc2cc(-c3csc(-n4cc(C=O)c(-c5ccc(Cl)cc5)n4)n3)c(=O)oc12 | 41.9

test system: Bacillus spizizenii; experiment: Antibacterial activity against Bacillus subtilis ATCC 6633 after 24 hrs by microtiter plate method; assay type: functional; conditions: ATCC 6633, 24 h
Method in brief: (§4)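 Test concentrations reported in µg/mL. Gentamycin sulfate and ampicillin were the reference drugs.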

Row | SMILES | MIC [µg/mL]
10 | COc1cccc2cc(-c3csc(-n4cc(C=O)c(-c5ccc(Cl)cc5)n4)n3)c(=O)oc12 | 133 (≈ 286 µM)

test system: Bacillus spizizenii; experiment: Bactericidal activity against Bacillus subtilis ATCC 6633 after 24 hrs; assay type: functional; conditions: ATCC 6633, 24 h, read-out: MBC99.9; method in brief: as §1

Row | SMILES | MBC [µg/mL]
11 | COc1cccc2cc(-c3csc(-n4cc(C=O)c(-c5ccc(Cl)cc5)n4)n3)c(=O)oc12 | 260 (≈ 560 µM)

test system: Klebsiella pneumoniae; experiment: Antibacterial activity against Klebsiella pneumoniae ATCC 43816 after 24 hrs by microtiter plate method; assay type: functional; conditions: ATCC 43816, 24 h; method in brief: as §4

Row | SMILES | MIC [µg/mL]
12 | COc1cccc2cc(-c3csc(-n4cc(C=O)c(-c5ccc(Cl)cc5)n4)n3)c(=O)oc12 | 129 (≈ 278 µM)

test system: Escherichia coli; experiment: Antibacterial activity against Escherichia coli ATCC 8739 after 24 hrs by microtiter plate method; assay type: functional; conditions: ATCC 8739, 24 h; method in brief: as §4

Row | SMILES | MIC [µg/mL]
13 | COc1cccc2cc(-c3csc(-n4cc(C=O)c(-c5ccc(Cl)cc5)n4)n3)c(=O)oc12 | 125 (≈ 270 µM)

test system: Escherichia coli; experiment: Antibacterial activity against Escherichia coli ATCC 8739 assessed as growth inhibition at 100 ug/ml after 24 hrs by agar well diffusion method; assay type: functional; conditions: not given; method in brief: as §2

Row | SMILES | growth inhibition (GI)
14 | COc1cccc2cc(-c3csc(-n4cc(C=O)c(-c5ccc(Cl)cc5)n4)n3)c(=O)oc12 | Active

test system: Bacillus spizizenii; experiment: Antibacterial activity against Bacillus subtilis ATCC 6633 assessed as growth inhibition at 100 ug/ml after 24 hrs by agar well diffusion method; assay type: functional, organism-based; conditions: not given; method in brief: as §2

Row | SMILES | growth inhibition (GI)
15 | COc1cccc2cc(-c3csc(-n4cc(C=O)c(-c5ccc(Cl)cc5)n4)n3)c(=O)oc12 | Active

test system: Proteus vulgaris; experiment: Antibacterial activity against Proteus vulgaris ATCC 13315 after 24 hrs by microtiter plate method; assay type: functional; conditions: ATCC 13315, 24 h; method in brief: as §4

Row | SMILES | MIC [µg/mL]
16 | COc1cccc2cc(-c3csc(-n4cc(C=O)c(-c5ccc(Cl)cc5)n4)n3)c(=O)oc12 | 132 (≈ 285 µM)

test system: Escherichia coli; experiment: Bactericidal activity against Escherichia coli ATCC 8739 after 24 hrs; assay type: functional; conditions: ATCC 8739, 24 h, read-out: MBC99.9; method in brief: as §1

Row | SMILES | MBC [µg/mL]
17 | COc1cccc2cc(-c3csc(-n4cc(C=O)c(-c5ccc(Cl)cc5)n4)n3)c(=O)oc12 | 185 (≈ 399 µM)

test system: not listed separately; experiment: Anticancer activity against human DU145 cells assessed as cell viability after 48 hrs by MTT assay; assay type: functional, cell-based; conditions: DU-145, 48 h; method in brief: as §3

Row | SMILES | IC50 [µM]
18 | COc1cccc2cc(-c3csc(-n4cc(C=O)c(-c5ccc(Cl)cc5)n4)n3)c(=O)oc12 | 38.2

test system: Bacillus cereus; experiment: Antibacterial activity against Bacillus cereus ATCC 14579 assessed as growth inhibition at 100 ug/ml after 24 hrs by agar well diffusion method; assay type: functional; conditions: not given; method in brief: as §2

Row | SMILES | growth inhibition (GI)
19 | COc1cccc2cc(-c3csc(-n4cc(C=O)c(-c5ccc(Cl)cc5)n4)n3)c(=O)oc12 | Active

test system: Bacillus cereus; experiment: Antibacterial activity against Bacillus cereus ATCC 14579 after 24 hrs by microtiter plate method; assay type: functional; conditions: ATCC 14579, 24 h; method in brief: as §4

Row | SMILES | MIC [µg/mL]
20 | COc1cccc2cc(-c3csc(-n4cc(C=O)c(-c5ccc(Cl)cc5)n4)n3)c(=O)oc12 | 126 (≈ 272 µM)

target: T1, Cytochrome P450 2A6 (Homo sapiens, UniProt P11509); experiment: Inhibition of human microsomal CYP2A6; assay type: ADME; conditions: not given
T1 sequence (P11509 whole entry): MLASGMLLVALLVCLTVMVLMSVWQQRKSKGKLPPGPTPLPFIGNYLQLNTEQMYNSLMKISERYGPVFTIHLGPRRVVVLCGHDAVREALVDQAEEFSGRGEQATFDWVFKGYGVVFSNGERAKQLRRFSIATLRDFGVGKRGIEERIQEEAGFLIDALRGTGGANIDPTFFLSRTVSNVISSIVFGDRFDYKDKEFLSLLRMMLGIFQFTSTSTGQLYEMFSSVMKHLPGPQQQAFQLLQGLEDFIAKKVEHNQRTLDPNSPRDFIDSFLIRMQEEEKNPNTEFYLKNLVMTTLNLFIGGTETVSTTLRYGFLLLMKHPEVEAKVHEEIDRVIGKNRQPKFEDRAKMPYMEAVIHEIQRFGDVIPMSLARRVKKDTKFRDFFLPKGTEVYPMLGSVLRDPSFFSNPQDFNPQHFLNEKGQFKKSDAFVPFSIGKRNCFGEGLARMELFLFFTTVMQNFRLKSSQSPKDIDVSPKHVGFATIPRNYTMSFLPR

Row | SMILES | Ki [µM]
21 | COc1cccc2cc(-c3csc(-n4cc(C=O)c(-c5ccc(Cl)cc5)n4)n3)c(=O)oc12 | 0.00327

test system: Staphylococcus aureus; experiment: Bactericidal activity against methicillin-resistant Staphylococcus aureus NCTC 13616 after 24 hrs; assay type: functional; conditions: NCTC 13616, 24 h, read-out: MBC99.9
Method in brief: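 MBC determined by a standard MBC protocol run alongside the MIC determination. Gentamycin sulfate and ampicillin served as reference drugs.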

Row | SMILES | MBC [µg/mL]
22 | COc1cccc2cc(-c3csc(-n4cc(C=O)c(-c5ccc(Cl)cc5)n4)n3)c(=O)oc12 | 275 (≈ 593 µM)
